Assay results taken from PMC12949657 (Journal of medicinal chemistry, 2024).
Converted amounts (≈) assume the structure as drawn.

Tests used:
[1] = system: Enterococcus faecium NCTC 7171 (ATCC 19434); experiment: Antibacterial growth inhibition; type: cell-based; details: ATCC19434|NCTC7171, read-out: E. faecium MIC
[2] = Mouse snapshot 5 h PK study; type: in vivo; details: female, CD-1, mouse, plasma, po, 25 mg/kg
In short: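 Two female CD-1 mice received a single oral 25 mg/kg dose in 5% DMA/60% PEG300/35% D5W. Blood was collected into K2EDTA pre-dose and at 0.5, 1, 3 and 5 h, kept on ice, and spun to plasma stored at −80 °C. Quantitation was by LC-MS/MS against plasma standard curves (1/x² weighting) after acetonitrile/methanol precipitation with verapamil internal standard. AUC was calculated by trapezoidal integration.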

Staphylococcus aureus = experiment: MIC assay, S. aureus; type: cell-based
Klebsiella pneumoniae = experiment: MIC assay, K. pneumoniae; type: cell-based
Acinetobacter baumannii = experiment: MIC assay, A. baumannii; type: cell-based
Pseudomonas aeruginosa = experiment: MIC assay, P. aeruginosa; type: cell-based
E. faecium NCTC 7171 [3] = experiment: Minimum bactericidal concentration; type: cell-based; details: Enterococcus faecium, NCTC7171, read-out: minimal bactericidal concentration (MBC)
In short: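 MBC was taken from the broth microdilution MIC plate. Mid-log E. faecium (OD600 0.2–0.3) was diluted 1:1000 into cation-adjusted Mueller-Hinton II broth with 1% IsoVitaleX, with test compound typically at 200–0.1 μg/mL, and incubated overnight at 37 °C. Wells were mixed, serially diluted 10-fold in DPBS and plated on Mueller-Hinton plus 1% IsoVitaleX agar. Colonies were counted after 2 d at 37 °C.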

[4] = Human plasma protein binding; type: in vitro ADME
[5] = Mouse plasma protein binding; type: in vitro ADME
CYP1A2 = target: T1, CYP1A2 (Homo sapiens, UniProt P05177); experiment: Human cytochrome P450 inhibition assay, 1A2; type: in vitro ADME; details: human liver microsomes, 0 – 50 μM
T1 sequence (P05177 1-516): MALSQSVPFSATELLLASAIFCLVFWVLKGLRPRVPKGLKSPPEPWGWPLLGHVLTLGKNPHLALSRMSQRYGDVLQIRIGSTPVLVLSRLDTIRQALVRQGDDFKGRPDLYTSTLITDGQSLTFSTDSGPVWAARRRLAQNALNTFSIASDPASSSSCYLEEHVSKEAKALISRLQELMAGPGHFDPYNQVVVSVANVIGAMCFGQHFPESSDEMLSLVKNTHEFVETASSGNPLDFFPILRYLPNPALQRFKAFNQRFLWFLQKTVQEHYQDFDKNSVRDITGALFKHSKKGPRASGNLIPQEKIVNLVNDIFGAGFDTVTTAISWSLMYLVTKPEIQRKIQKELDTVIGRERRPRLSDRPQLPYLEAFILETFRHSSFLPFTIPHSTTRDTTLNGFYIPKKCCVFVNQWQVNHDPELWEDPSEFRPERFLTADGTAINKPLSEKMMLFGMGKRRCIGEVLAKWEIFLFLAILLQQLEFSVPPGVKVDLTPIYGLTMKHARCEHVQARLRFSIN

CYP2C9 = CYP2C9 (Homo sapiens, UniProt P11712); experiment: Human cytochrome P450 inhibition assay, 2C9; type: in vitro ADME; details: human liver microsomes, 0 – 50 μM
CYP2C19 = CYP2C19 (Homo sapiens, UniProt P33261); experiment: Human cytochrome P450 inhibition assay, 2C19; type: in vitro ADME; details: human liver microsomes, 0 – 50 μM
CYP2D6 = CYP2D6 (Homo sapiens, UniProt P10635); experiment: Human cytochrome P450 inhibition assay, 2D6; type: in vitro ADME; details: human liver microsomes, 0 – 50 μM
CYP3A4 = CYP3A4 (Homo sapiens, UniProt P08684); experiment: Human cytochrome P450 inhibition assay, 3A4; type: in vitro ADME; details: human liver microsomes, 0 – 50 μM
[6] = Mouse dose tolerability/proportionality study; type: in vivo
E. faecium EN 2966 = experiment: MIC assay, vancomycin-resistant E. faecium EN 2966; type: cell-based, Enterococcus faecium
E. faecium NCTC 7171 [7] = experiment: Griess assay for intrabacterial NO release; type: cell-based, Enterococcus faecium; details: 100 μM, 24 h and 48 h
In short: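 E. faecium NCTC 7171 was started from a single colony in Mueller-Hinton medium and grown to OD600 0.4. The culture was split into untreated, test compound (100 μM) and DEA-NONOate (100 μM) batches. At 24 h and 48 h, samples were centrifuged and supernatants mixed with fresh Griess reagent for 30 min at rt. A548 was read, and nitrite was estimated against sodium nitrite standards (50–0.78 μM, 2-fold, in Mueller-Hinton).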

E. faecium = details: cited from earlier work

CYP2D6, sequence (P10635 whole entry): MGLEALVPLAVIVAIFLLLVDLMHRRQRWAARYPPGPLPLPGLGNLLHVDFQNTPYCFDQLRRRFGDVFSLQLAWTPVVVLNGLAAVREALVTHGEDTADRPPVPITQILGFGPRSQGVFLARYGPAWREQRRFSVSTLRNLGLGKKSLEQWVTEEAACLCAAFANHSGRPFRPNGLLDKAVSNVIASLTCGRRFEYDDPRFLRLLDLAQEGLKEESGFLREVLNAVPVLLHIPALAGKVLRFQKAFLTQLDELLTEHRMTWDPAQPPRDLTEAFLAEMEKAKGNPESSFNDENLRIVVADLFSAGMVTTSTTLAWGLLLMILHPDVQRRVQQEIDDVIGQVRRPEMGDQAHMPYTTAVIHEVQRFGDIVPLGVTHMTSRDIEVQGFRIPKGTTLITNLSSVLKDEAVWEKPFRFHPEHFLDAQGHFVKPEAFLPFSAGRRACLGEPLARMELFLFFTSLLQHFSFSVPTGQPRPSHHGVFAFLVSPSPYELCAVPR
CYP3A4, sequence (P08684 whole entry): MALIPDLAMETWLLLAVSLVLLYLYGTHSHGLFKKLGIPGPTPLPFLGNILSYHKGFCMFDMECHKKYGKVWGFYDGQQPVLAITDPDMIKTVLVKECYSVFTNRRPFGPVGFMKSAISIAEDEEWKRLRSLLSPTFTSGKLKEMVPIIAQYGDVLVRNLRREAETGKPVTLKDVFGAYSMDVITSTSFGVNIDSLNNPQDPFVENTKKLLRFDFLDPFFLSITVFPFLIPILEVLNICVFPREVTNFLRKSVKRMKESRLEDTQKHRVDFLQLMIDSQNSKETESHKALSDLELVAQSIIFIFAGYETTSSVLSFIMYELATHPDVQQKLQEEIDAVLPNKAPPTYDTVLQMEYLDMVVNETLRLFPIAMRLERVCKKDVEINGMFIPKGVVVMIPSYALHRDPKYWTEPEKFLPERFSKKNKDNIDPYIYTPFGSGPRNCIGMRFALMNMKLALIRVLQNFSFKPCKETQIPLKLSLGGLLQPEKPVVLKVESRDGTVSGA
CYP2C19, sequence (P33261 whole entry): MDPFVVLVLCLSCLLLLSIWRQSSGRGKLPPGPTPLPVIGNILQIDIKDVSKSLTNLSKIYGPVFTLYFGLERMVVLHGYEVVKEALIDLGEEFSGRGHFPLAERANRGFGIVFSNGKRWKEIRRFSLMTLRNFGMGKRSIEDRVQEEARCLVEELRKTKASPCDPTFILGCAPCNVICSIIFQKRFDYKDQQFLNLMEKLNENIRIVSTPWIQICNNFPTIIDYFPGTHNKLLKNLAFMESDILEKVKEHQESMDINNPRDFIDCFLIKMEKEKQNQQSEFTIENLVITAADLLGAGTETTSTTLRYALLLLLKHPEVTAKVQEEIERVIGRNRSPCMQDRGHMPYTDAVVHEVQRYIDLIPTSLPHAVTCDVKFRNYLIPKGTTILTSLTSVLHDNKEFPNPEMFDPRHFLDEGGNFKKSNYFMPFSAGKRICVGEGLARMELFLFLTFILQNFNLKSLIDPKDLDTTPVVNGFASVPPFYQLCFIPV
CYP2C9, sequence (P11712 whole entry): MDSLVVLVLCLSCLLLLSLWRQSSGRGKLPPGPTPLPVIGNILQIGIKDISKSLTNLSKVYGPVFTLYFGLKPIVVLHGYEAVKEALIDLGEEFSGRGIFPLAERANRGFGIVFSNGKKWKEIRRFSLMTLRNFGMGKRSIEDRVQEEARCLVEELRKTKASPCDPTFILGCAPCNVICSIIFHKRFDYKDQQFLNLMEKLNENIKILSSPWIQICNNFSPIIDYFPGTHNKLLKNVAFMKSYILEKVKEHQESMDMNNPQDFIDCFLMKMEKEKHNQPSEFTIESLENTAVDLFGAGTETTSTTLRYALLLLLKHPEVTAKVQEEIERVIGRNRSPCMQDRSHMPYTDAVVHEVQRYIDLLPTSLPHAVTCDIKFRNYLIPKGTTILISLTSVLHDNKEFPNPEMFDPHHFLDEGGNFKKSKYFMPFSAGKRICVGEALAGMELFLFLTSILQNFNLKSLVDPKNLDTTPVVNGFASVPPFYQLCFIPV

For O=C(NNC(=O)c1cc2ccccc2s1)c1ccc([N+](=O)[O-])o1 [JSF-2827, N'-(benzo[b]thiophene-2-carbonyl)-5-nitrofuran-2-carbohydrazide], the MIC [1] was 0.75 µM (≈ 0.248 µg/mL).
Work on O=C(NNC(=O)c1cc2cc(Cl)cc(Cl)c2s1)c1ccc([N+](=O)[O-])o1 [Compound 22] yielded an AUC(0-t) [2] of 43800 ng·h/mL.
O=C(NNC(=O)c1sc2cc(Cl)ccc2c1Cl)c1ccc([N+](=O)[O-])o1 [JSF-3269] showed an MIC [1] of 1.9 to 3.8 µM (≈ 0.76 to 1.52 µg/mL), an MIC (Staphylococcus aureus) of 16 µM (≈ 6.4 µg/mL) and an MIC (Klebsiella pneumoniae) greater than 120 µM. It also gave an MIC (Acinetobacter baumannii) greater than 120 µM, an MIC (Pseudomonas aeruginosa) greater than 120 µM and an MBC (E. faecium NCTC 7171 [3]) of 7.7 to 15 µM (≈ 3.08 to 6 µg/mL). For the same molecule, the “binding to human plasma” value [4] was 99.3%, the “binding to mouse plasma” value [5] was 99.99% and the “inhibition of human cytochrome P450 1A2” value (CYP1A2) was “not a significant inhibitor”. For the same molecule, the “inhibition of human cytochrome P450 2C9” value (CYP2C9) was “not a significant inhibitor”, the “inhibition of human cytochrome P450 2C19” value (CYP2C19) was “not a significant inhibitor” and the “inhibition of human cytochrome P450 2D6” value (CYP2D6) was “not a significant inhibitor”. The “inhibition of human cytochrome P450 3A4” value (CYP3A4) was “not a significant inhibitor”, the “exposure (AUC0-24h) dose proportionality” value ([6]; mice, 50, 150 and 300 mg/kg po) was “appeared to plateau between 150 and 300 mg/kg” and the dose tolerability ([6]; mice, doses up to the highest level tested of 300 mg/kg po) was “tolerated”. For the same molecule, the MIC (E. faecium EN 2966) was “the same MIC as versus the NCTC 7171 strain” and the “intracellular release of NO• (nitrite in supernatant)” value (E. faecium NCTC 7171 [7]) was “no evidence was found to support the intracellular release of NO•”.
In the case of O=C(NNC(=O)c1cc2cc(C(F)(F)F)cc(Cl)c2s1)c1ccc([N+](=O)[O-])o1 [Compound 25], the AUC(0-t) [2] is reported as 111000 ng·h/mL.
In the case of O=C1CN(/N=C/c2ccc([N+](=O)[O-])o2)C(=O)N1 [nitrofurantoin], the “in vitro efficacy versus E. faecium” value (E. faecium) is given as “limited in vitro efficacy”.
